Assay outcomes as filed in PubChem.
FAK blocker – FAK kinase inhibitors, primary screen, biochemical; inhibition, %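 (tested at 7 µM)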; Focal adhesion kinase 1 (Homo sapiens), Q05397; AID 727, 2007; biochemical FAK kinase activity assay; hit rate 0.84% among 97,000; in the data active means inhibition above about 19%;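 further: 0% = DMSO and 100% = reference compound high control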
PLK1 kinase inh – human PLK1 kinase inhibitors, primary screen, biochemical, TR-FRET; Serine/threonine-protein kinase PLK1 (Homo sapiens), P53350; recombinant PLK1 kinase, TR-FRET peptide phosphorylation; inhibition, % at 10 µM; hit rate 0.53% among 97,000; AID 619, 2007;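 active means inhibition of 50% or more in the single-concentration screen; inactive means inhibition below 50%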;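 further: 0% = DMSO max control and 100% = H-89 dihydrochloride min control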
Pyk2 oligo antag – antagonists of Pyk2 self-association, primary screen, Q293 cells, FERM NanoBiT luminescence, HTS | active compounds read low | AID 1347419, 2020 | Protein-tyrosine kinase 2-beta (Homo sapiens), Q14289 | z-score (the deposit names both 25 µM and 10 µM) | hit rate 0.83% among 99,000;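 active means Z-score of -3 or lower, scaled per plate to the spread of control and sample wells; inactive means z-score above -3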;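 further: negative z-score means lost luminescence so less FERM oligomerization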
Plk1 PBD FP – Plk1 polo box domain binding inhibitors, primary screen, biochemical, fluorescence polarization | Plk1 PBD phosphopeptide binding | inhibition, %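 (tested at about 20 µM)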 | hit rate 0.13% among 97,000 | AID 693, 2007; in the data active means inhibition above about 34%, passing the limit was not always enough
HIV Rev-RRE inh – HIV-1 Rev-RRE binding inhibitors, primary screen, biochemical, FRET, protein-RNA interaction | P05866 | Rev peptide-RRE RNA binding | inhibition, % at 8 µM | hit rate 0.79% among 97,000;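 active means inhibition above the screen-wide mean plus 3 SD, cut at about 35% in these data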;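 further: 0% = median DMSO wells and 100% = median Neomycin B control wells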
Target sequence (P05866 whole entry, looked up): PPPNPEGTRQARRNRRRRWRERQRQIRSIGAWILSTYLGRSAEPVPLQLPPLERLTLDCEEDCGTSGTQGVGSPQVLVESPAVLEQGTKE
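assay system = Cy5-tagged RRE RNA duplex with fluorescein-tagged Rev peptide | incubation = 5 + 15 min at 25 °C | also added = labelled Rev peptide | measure = % inhibition of FRET ratio versus controls | benchmarks = DMSO wells as 0% and neomycin B wells as 100% inhibition | measured by = FRET fluorescence readout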
Cav3 T inh – Cav3.2 calcium influx blockers – cell-based, Fluo-4 calcium fluorescence, FDSS, MLSMR library, primary screen; Voltage-dependent T-type calcium channel subunit alpha-1H (Homo sapiens), O95180; Cav3.2-expressing cells; active compounds read low; B-score at 10 µM; hit rate 4% among 100,000; AID 449739, 2010;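 active means single-dose well whose peak fluorescence ratio is a statistical outlier from its plate by either plate-standardised score or position-corrected B-score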
* hit, by the source's call; x = no result shown; [ ] = dose if it differs, or a comment. Only some compounds are listed: those with a hit (about 5.8% of all), similar ones and a draw of the others.

SMILES	FAK blocker	PLK1 kinase inh	Pyk2 oligo antag	Plk1 PBD FP	HIV Rev-RRE inh	Cav3 T inh
C=C(C)C(=O)Nc1cccc(C2=NOC3(C2)C[C@@H](C(N)=O)N(C(=O)[C@H]2CCC(=O)N2)C3)c1 (stereo partly specified)	x	x	x	x	x	0.011
O=C(Cn1c(C(F)(F)F)nc2ccccc21)c1ccc(F)cc1	-1	-12	0.43	-1	2	x
Cc1ccc(S(=O)(=O)Nc2cc(C)c(O)c(S(=O)(=O)c3ccc(C)cc3)c2)cc1	-1	-2	-0.1	1	8	-3.7*
Cc1ccc(C(=O)CSc2nnc(CNc3nc(-c4ccccc4)cs3)n2C)cc1	3	-7	0.67	15	0	-4.6*
Cc1ccc(OCCSc2ncnc3nc[nH]c23)cc1	3	56*	-0.73	-10	1	-0.073
CN(C)c1ccc(C2N3CC4(C)CN2CC(C)(C3)C4O)cc1 (stereo unspecified)	3	62*	x	-19	4	0.025
CCn1c(O)c(/C=N/N=C/c2ccccc2)c2ccc(C3=NNC(=O)CC3)cc21	3	-8	-2.3	-30	57*	0.31
Cc1cc(C)cc(-n2nnc(C(=O)NCc3ccc4c(c3)OCO4)c2N)c1	1	5	-1.7	8	5	-5.4*
CC1CCCN(c2nc3c(c(=O)n(C)c(=O)n3C)n2CCSc2nc3ccccc3s2)C1 (stereo unspecified)	0	1	-1.3	-19	-3	-6.9*
CN1C(=O)C(CC(=O)Nc2ccc(F)cc2)N(CCCc2ccccc2)C1=S (stereo unspecified)	-1	-14	0.2	-2	17	-5.2*
Cc1n[nH]c(C)c1S(=O)(=O)N(CC(=O)Nc1ccc2c(c1)OCCO2)c1ccc(C(C)C)cc1	-3	-7	x	5	8	-0.75
Cc1ccccc1N(CC(=O)NCCc1ccccc1)C(=O)c1ccc(N2CCCC2)nc1	1	-3	-1.1	-36	-2	-4.8*
COC(=O)c1c(NS(=O)(=O)c2ccc3ccccc3c2)sc2c1CCCC2	-2	4	-0.81	19	-4	-3.6
COc1ccc(Nc2nnc(C)c(=O)[nH]2)cc1	3	-6	-0.51	-4	11	0.55
Cn1cccc1/C=C1\SC(=O)N(c2ccccc2)C1=O	x	x	-0.5	x	x	x
OCC[C@H]1C[C@@H](O)[C@H](O)[C@@]2(CCCO2)O1	x	x	x	x	x	0.78
C=CCN1C(=O)C(CC(=O)Nc2ccccc2)SC1=Nc1ccc(S(N)(=O)=O)cc1 (stereo unspecified)	4	-19	-0.44	4	1	-0.057
O=C(Nc1nnc(-c2ccc3c(c2)CCCC3)o1)C1CCCCC1	3	-22	x	0	4	0.3
Cc1ccc(CN2CCNC(=O)C2CC(=O)O)cc1 (stereo unspecified)	-4	61*	x	-15	4	x
Cc1ccc(NC(=O)N2CCCC2C(=O)NCCc2ccccc2)cc1 (stereo unspecified)	0	-19	-0.7	-27	4	0.11
COc1nc(NCCc2ccc(OC)c(OC)c2)nc(NC(C)(C)CO)n1	0	-11	-0.32	-19	-5	x
CCc1nc(NCc2ccc3c(c2)OCO3)c2oc3ccccc3c2n1	0	-3	-0.34	3	8	-3.7*
C#CCOc1nc(OCC#C)nc(OCC#C)n1	1	-6	-0.43	8	6	-0.43
COc1ccc(-c2cn(-c3ccc(C)cc3)c(=O)n2CC(=O)Nc2cccc(F)c2)cc1	2	1	-0.86	-3	-7	-5*
CCNc1cccc2c1C(=O)N(C)C2=O	x	x	0.38	x	x	-4.1*
SMILES	FAK blocker	PLK1 kinase inh	Pyk2 oligo antag	Plk1 PBD FP	HIV Rev-RRE inh	Cav3 T inh
COc1ccc(-c2nnc(SCC(=O)N3c4ccccc4Sc4ccccc43)o2)cc1	0	-11	-1	-5	8	-5.6*
COC(=O)c1ccc(/C=C(\C#N)c2nc3ccccc3s2)cc1	14	-14	0.88	-1	31	0.032
COC(=O)CN1C(=O)S/C(=C/c2ccc(N3CCCCC3)o2)C1=O	6	-21	-0.35	-228	140*[fluorescence artefact?]	-7.9*
O=C(NC12CC3CC(CC(C3)C1)C2)N1CCC(O)(c2ccc3c(c2)OCO3)CC1	-7	-3	0.25	10	2	-0.24
COc1cccc(-c2nc(CSCC(=O)N3CCc4ccccc43)c(C)o2)c1	1	-8	0.65	16	9	-1.6
COc1ccc(N2CCN(C(c3cc(OC)ccc3OC)c3nnnn3Cc3ccco3)CC2)cc1 (stereo unspecified)	x	x	-3.2*	x	x	-2
O=C1c2ccccc2-c2onc3ccc(NCc4ccco4)c1c23	x	x	-1.9	x	x	-4.1*
CCCCOc1ccccc1NC(=O)c1ccco1	9	-12	-1.4	-3	14	-4.5*
O=C(c1ccc2c(c1)OCCO2)C1CCN(C(=O)c2ccc(F)cc2)CC1	-3	-5	-0.9	10	6	-1.1
CNC(=O)C1CC(=O)N(c2ccc(C)cc2)C1 (stereo unspecified)	-1	-2	0.85	-21	2	-3.8*
Cc1ccc(N2C(=O)[C@@H]3[C@H](C2=O)C2c4ccccc4C=CN2[C@@H]3C(=O)c2ccco2)c(C)c1 (stereo partly specified)	16	-4	0.44	-4	30	0.058
Cc1cccc(NC(=S)NNC(=O)c2csc3c2CCCC3)c1	-4	-12	-0.71	5	-1	-3.5*
CCOC(=O)COc1ccc(S(=O)(=O)c2ccc(OCC(=O)OCC)cc2)cc1	-2	-1	0.72	-1	9	-6.1*
CN1C(=O)c2cccc(NCCCN3C(=O)c4ccccc4C3=O)c2C1=O	1	2	1.2	-18	58*	-2
CCCCOC1(c2ccccc2)NC(=S)NN=C1c1ccccc1 (stereo unspecified)	-3	-10	x	2	-1	-2.7
O=C(Nc1nccs1)c1csc2c1CCCC2	4	-7	-1.9	-26	-6	-0.094
Cc1oc(-c2ccc(Cl)cc2)nc1CN1CCC(C(=O)N2CCN(Cc3ccccc3)CC2)CC1	4	59*	x	-11	6	x
CCn1c(Cc2cccc3ccccc23)nnc1SCC(=O)Nc1nccs1	0	65*	0.39	-6	1	-5.9*
COc1ccc2ccccc2c1C(O)c1nccn1C (stereo unspecified)	18	12	-0.38	20	135*[fluorescence artefact?]	-5.6*
NC(=O)c1ccsc1NC(=O)C1CC1	x	x	x	x	x	-0.00023
Cc1oc(-c2ccc(Cl)cc2)nc1CN1CCC(C(=O)N2CCc3ccccc3C2)CC1	5	7	x	-17	3	x
CCn1c(SCC(=O)Nc2nc3ccc(C)cc3s2)nc2c(c1=O)SC(C)C2 (stereo unspecified)	4	-11	-3.6*	-9	-2	-0.46
